From ChEMBL document CHEMBL4304756, “Second-Generation Tryptamine Derivatives Potently Sensitize Colistin Resistant Bacteria to Colistin” (ACS Med Chem Lett, 2019) come the findings set out here.

Activity calls are given as the source filed them. The calls are words filed in the database; no cut-off is given here.

Data set [1] concerns Acinetobacter baumannii. In words: Potentiation of colistin-induced antibacterial activity against Acinetobacter baumannii 4106 assessed as reduction in colistin MIC at 20 uM incubated for 16 hrs by broth microdilution method (reference value: 1024 ug/ml). Type of data set: functional. Conditions: Acinetobacter baumannii, 4106, 16 h.
Data set [2] relates to Klebsiella pneumoniae. In words: Potentiation of colistin-induced antibacterial activity against Klebsiella pneumoniae B9 assessed as reduction in colistin MIC at 20 uM incubated for 16 hrs by broth microdilution method (reference value: 512 ug/ml). Type of data set: functional. Conditions: B9, 16 h. (In general: In broth dilution the organism is exposed to a series of concentrations in liquid medium.)

The subject of data set [3] is Acinetobacter baumannii. In words: Potentiation of colistin-induced antibacterial activity against Acinetobacter baumannii 3941 assessed as reduction in colistin MIC at 10 uM incubated for 16 hrs by broth microdilution method (reference value: 512 ug/ml). In kind it is functional. Conditions: Acinetobacter baumannii, 3941, 16 h.
Data set [4] relates to Klebsiella pneumoniae. Kind of data set: Potentiation of colistin-induced antibacterial activity against Klebsiella pneumoniae C3 assessed as reduction in colistin MIC at 15 uM incubated for 16 hrs by broth microdilution method (reference value: 512 ug/ml). Type of data set: functional. Conditions: C3, 16 h.
The test system of data set [5] is Klebsiella pneumoniae. In words: Potentiation of colistin-induced antibacterial activity against Klebsiella pneumoniae 2210291 assessed as colistin MIC at 50 uM incubated for 16 hrs by broth microdilution method (reference value: 1 ug/ml). Type of data set: functional. Conditions: Klebsiella pneumoniae, 2210291, 16 h.
The test system of data set [6] is Acinetobacter baumannii. In words: Potentiation of colistin-induced antibacterial activity against Acinetobacter baumannii 4106 assessed as reduction in colistin MIC at 10 uM incubated for 16 hrs by broth microdilution method (reference value: 1024 ug/ml). Type of data set: functional. Conditions: Acinetobacter baumannii, 4106, 16 h.
Data set [7] deals with Klebsiella pneumoniae. Kind of data set: Potentiation of colistin-induced antibacterial activity against Klebsiella pneumoniae B9 assessed as reduction in colistin MIC at 15 uM incubated for 16 hrs by broth microdilution method (reference value: 512 ug/ml). Type of data set: functional. Conditions: B9, 16 h.
The subject of data set [8] is Acinetobacter baumannii. Kind of data set: Potentiation of colistin-induced antibacterial activity against Acinetobacter baumannii 17978 harbouring mcr-1 gene assessed as reduction in colistin MIC at 15 uM incubated for 16 hrs by broth microdilution method (reference value: 16 ug/ml). In kind it is functional. Conditions: Acinetobacter baumannii, 17978, 16 h. In outline: (§1)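 For the dose-response, colistin MIC was measured against mcr-1 plasmid-bearing E. coli, K. pneumoniae and A. baumannii while the adjuvant concentration was lowered stepwise (30, 15 μM, down to 5 μM). The aim was to find where the MIC rose above the 2 μg/mL CLSI susceptibility breakpoint.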

In data set [9] the test system is Klebsiella pneumoniae. In words: Potentiation of colistin-induced antibacterial activity against Klebsiella pneumoniae B9 assessed as reduction in colistin MIC at 7.5 uM incubated for 16 hrs by broth microdilution method (reference value: 512 ug/ml). In kind it is functional. Conditions: B9, 16 h.
Data set [10] has as its system Acinetobacter baumannii. In words: Potentiation of colistin-induced antibacterial activity against Acinetobacter baumannii 17978 harbouring mcr-1 gene assessed as colistin MIC at 50 uM incubated for 16 hrs by broth microdilution method (reference value: 16 ug/ml). In kind it is functional. Conditions: Acinetobacter baumannii, 17978, 16 h.
The test system of data set [11] is Acinetobacter baumannii. In words: Potentiation of colistin-induced antibacterial activity against Acinetobacter baumannii 4106 assessed as reduction in colistin MIC at 15 uM incubated for 16 hrs by broth microdilution method (reference value: 1024 ug/ml). In kind it is functional. Conditions: Acinetobacter baumannii, 4106, 16 h.
Data set [12] deals with Klebsiella pneumoniae. In words: Potentiation of colistin-induced antibacterial activity against Klebsiella pneumoniae C3 assessed as reduction in colistin MIC at 20 uM incubated for 16 hrs by broth microdilution method (reference value: 512 ug/ml). In kind it is functional. Conditions: C3, 16 h. In short, it runs like this: (§2)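 Colistin MIC was measured against chromosomally colistin-resistant strains (K. pneumoniae B9, C3; A. baumannii 4106, among four strains) with adjuvant at fixed levels from 20 μM down to 7.5 μM. Fold reduction was reported against colistin alone, with the CLSI breakpoint taken as ≤2 μg/mL.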

Data set [13] concerns Klebsiella pneumoniae. In words: Potentiation of colistin-induced antibacterial activity against Klebsiella pneumoniae 2210291 harbouring mcr-1 gene assessed as colistin MIC at 50 uM incubated for 16 hrs by broth microdilution method (reference value: 16 ug/ml). In kind it is functional. Conditions: Klebsiella pneumoniae, 2210291, 16 h.
Data set [14] has as its system Acinetobacter baumannii. In words: Potentiation of colistin-induced antibacterial activity against Acinetobacter baumannii 3941 assessed as reduction in colistin MIC at 15 uM incubated for 16 hrs by broth microdilution method (reference value: 512 ug/ml). Type of data set: functional. Conditions: Acinetobacter baumannii, 3941, 16 h.
Data set [15] has as its system Klebsiella pneumoniae. Kind of data set: Potentiation of colistin-induced antibacterial activity against Klebsiella pneumoniae B9 assessed as reduction in colistin MIC at 5 uM incubated for 16 hrs by broth microdilution method (reference value: 512 ug/ml). Type of data set: functional. Conditions: B9, 16 h.
The subject of data set [16] is Escherichia coli. In words: Potentiation of colistin-induced antibacterial activity against Escherichia coli YD626 assessed as colistin MIC at 50 uM incubated for 16 hrs by broth microdilution method (reference value: 1 ug/ml). In kind it is functional. Conditions: YD626, 16 h.
The subject of data set [17] is Klebsiella pneumoniae. In words: Potentiation of colistin-induced antibacterial activity against Klebsiella pneumoniae C3 assessed as reduction in colistin MIC at 10 uM incubated for 16 hrs by broth microdilution method (reference value: 512 ug/ml). Conditions: C3, 16 h. Type of data set: functional.
For data set [18], the system named is Escherichia coli. In words: Potentiation of colistin-induced antibacterial activity against Escherichia coli YD626 harbouring mcr-1 gene assessed as colistin MIC at 50 uM incubated for 16 hrs by broth microdilution method (reference value: 8 ug/ml). Type of data set: functional. Conditions: YD626, 16 h.
Data set [19] deals with Acinetobacter baumannii. Kind of data set: Potentiation of colistin-induced antibacterial activity against Acinetobacter baumannii 17978 assessed as colistin MIC at 50 uM incubated for 16 hrs by broth microdilution method (reference value: 2 ug/ml). Type of data set: functional. Conditions: Acinetobacter baumannii, 17978, 16 h.
Data set [20] relates to Acinetobacter baumannii. In words: Potentiation of colistin-induced antibacterial activity against Acinetobacter baumannii 3941 assessed as reduction in colistin MIC at 20 uM incubated for 16 hrs by broth microdilution method (reference value: 512 ug/ml). In kind it is functional. Conditions: Acinetobacter baumannii, 3941, 16 h.
For data set [21], the system named is Klebsiella pneumoniae. In words: Potentiation of colistin-induced antibacterial activity against Klebsiella pneumoniae 2210291 harbouring mcr-1 gene assessed as reduction in colistin MIC at 15 uM incubated for 16 hrs by broth microdilution method (reference value: 16 ug/ml). In kind it is functional. Conditions: Klebsiella pneumoniae, 2210291, 16 h. In outline:
as §1

The test system of data set [22] is Klebsiella pneumoniae. Kind of data set: Potentiation of colistin-induced antibacterial activity against Klebsiella pneumoniae B9 assessed as reduction in colistin MIC at 10 uM incubated for 16 hrs by broth microdilution method (reference value: 512 ug/ml). Type of data set: functional. Conditions: B9, 16 h. In short, it runs like this:
as §2

Data set [23] has as its system Escherichia coli. In words: Potentiation of colistin-induced antibacterial activity against Escherichia coli YD626 harbouring mcr-1 gene assessed as reduction in colistin MIC at 15 uM incubated for 16 hrs by broth microdilution method (reference value: 8 ug/ml). Type of data set: functional. Conditions: YD626, 16 h. In short, it runs like this:
as §1

Data set [24] is described as follows: Cytotoxicity against mouse 4T1 cells assessed as reduction in cell viability incubated for 18 hrs by MTT assay. Type of data set: cell-based. In outline:
(§3)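 4T1 mouse mammary tumor cells exposed to compound for 18 h, alone or together with colistin at 1 μg/mL. Medium then aspirated and replaced with 0.5 mg/mL MTT in culture medium for colorimetric viability read-out. CT50 taken as the concentration giving 50% cell viability.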
(In general: Tetrazolium dyes change colour on reduction, which living cells bring about.)

Data set [25] can be described thus: Cytotoxicity against mouse 4T1 cells assessed as reduction in cell viability in presence of 1 ug/ml colistin incubated for 18 hrs by MTT assay. In kind it is cell-based. In outline:
as §3

For data set [26], the system named is Escherichia coli. In words: Potentiation of colistin-induced antibacterial activity against Escherichia coli YD626 harbouring mcr-1 gene assessed as reduction in colistin MIC at 15 uM incubated for 16 hrs by broth microdilution method. Type of data set: functional, organism-based. In short, it runs like this: as §1
Data set [27] deals with Acinetobacter baumannii. In words: Potentiation of colistin-induced antibacterial activity against Acinetobacter baumannii 17978 harbouring mcr-1 gene assessed as reduction in colistin MIC at 15 uM incubated for 16 hrs by broth microdilution method. In kind it is functional, organism-based. In short, it runs like this:
as §1

Data set [28] has as its system Klebsiella pneumoniae. In words: Potentiation of colistin-induced antibacterial activity against Klebsiella pneumoniae 2210291 harbouring mcr-1 gene assessed as reduction in colistin MIC at 15 uM incubated for 16 hrs by broth microdilution method. Type of data set: functional, organism-based. In short, it runs like this: as §1
Data set [29] relates to Acinetobacter baumannii. In words: Antivirulence activity in Acinetobacter baumannii 4106 infected Galleria mellonella larvae model assessed as survival rate at 100 mg/kg measured at 24 hrs interval over 4 days. In kind it is functional. In short, it runs like this: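 A. baumannii 4106 was given to Galleria mellonella larvae at 6 × 10^5 CFU, the lethal inoculum found by dose escalation. Larvae were treated with colistin 50 mg/kg, adjuvant 50 mg/kg, colistin plus adjuvant (50 mg/kg each), or tigecycline 100 mg/kg as positive control. Survival was scored out to day 4.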

A short description of data set [30]: Hemolytic activity in sheep RBC at 200 uM incubated for 1 hr by UV spectrophotometry. Type of data set: ADME, cell-based, Ovis aries, Erythrocyte. Conditions: sheep red blood cells (erythrocytes), read-out: Activity. In short, it runs like this: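 Red blood cells exposed to compound at 200 μM, with percent cell lysis recorded.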

In general, MIC refers to the least concentration at which growth counts as inhibited. As for `O=C(NCCc1c[nH]c2ccc(Br)cc12)Nc1ccc(Cl)c(Cl)c1`, the minimum inhibitory concentration (MIC) in data set [1] is 2 µg/mL; in data set [2] it was no more than 0.25 µg/mL; in data set [3], 8 µg/mL; in data set [4], 2 µg/mL; in data set [5], 0.5 µg/mL; in data set [6], 4 µg/mL. In addition, the minimum inhibitory concentration (MIC) in [7] came out at 0.5 µg/mL; in data set [8], 1 µg/mL; in data set [9], 2 µg/mL; in data set [10], 1 µg/mL; in data set [11], 2 µg/mL; in data set [12] it was 1 µg/mL. Also, the MIC in data set [13] amounted to 0.5 µg/mL; in data set [14], 4 µg/mL; in [15], 8 µg/mL; in [16], 0.25 µg/mL; in data set [17] it was 4 µg/mL; in data set [18], 0.5 µg/mL. Besides, the minimal inhibitory concentration (MIC) in data set [19] was 0.5 µg/mL; in [20], 2 µg/mL; in data set [21], 1 µg/mL; in data set [22], 1 µg/mL; in [23] it was 1 µg/mL.
The term CC50 denotes the concentration at which the toxic effect on the cells reaches its halfway point. With `O=C(NCCc1c[nH]c2ccccc12)Nc1cc(Br)cc(Br)c1`, the MIC is 4 µg/mL in data set [1]; no more than 0.25 µg/mL in data set [2]; 16 µg/mL in [3]; 4 µg/mL in data set [4]; 0.5 µg/mL in [5]; 8 µg/mL in [6]. The minimal inhibitory concentration (MIC) in data set [7] was found to be 0.5 µg/mL; in data set [9], 4 µg/mL; in data set [10], 1 µg/mL; in data set [11], 4 µg/mL; in data set [12], 2 µg/mL; in [13], 1 µg/mL. The MIC was determined as 8 µg/mL in data set [14]; 32 µg/mL in data set [15]; 0.25 µg/mL in [16]; 8 µg/mL in data set [17]; 2 µg/mL in data set [18]; 0.5 µg/mL in data set [19]. In addition, the minimum inhibitory concentration (MIC) in data set [20] was found to be 8 µg/mL; in data set [22] it was 1 µg/mL. The CC50 at 18 h in data set [24] was found to be 86.2 µM; in data set [25] it was 64.2 µM. The outcome in data set [26], in data set [27] and in [28] was Active.
For the compound `CN(C)c1cc(NC(=O)CNC(C)(C)C)c(O)c2c1C[C@H]1C[C@H]3[C@H](N(C)C)C(O)=C(C(N)=O)C(=O)[C@@]3(O)C(O)=C1C2=O` [TIGECYCLINE], in data set [29], the Activity came out at 20%.
Consider `CCCCc1ccc(NC(=O)NCCc2c[nH]c3ccc(Br)cc23)cc1`, for which, in data set [30], the hemolysis at 1 h, 200 µM was less than 2.5%. Further, the minimal inhibitory concentration (MIC) in [5] was determined as 0.5 µg/mL; in data set [10], 16 µg/mL; in data set [13] it was 16 µg/mL; in [16], 1 µg/mL; in [18] it was 8 µg/mL; in data set [19], 2 µg/mL.
With `O=C(NCCc1c[nH]c2ccccc12)Nc1cc(C(F)(F)F)cc(C(F)(F)F)c1`, the half-maximal cytotoxic concentration (CC50) at 18 h was determined as 60.5 µM in data set [24] and 61.8 µM in [25]. Besides, the MIC amounted to 0.25 µg/mL in data set [5]; 0.5 µg/mL in data set [10]; 1 µg/mL in [13]; 0.0313 µg/mL in data set [16]; 1 µg/mL in [18]; 0.125 µg/mL in data set [19]. Besides, the result in data set [26], in data set [27] and in data set [28] was Active.
